According to ChEMBL document CHEMBL5653631, “A Potent and Selective ULK1 Inhibitor Suppresses Autophagy and Sensitizes Cancer Cells to Nutrient Stress” (iScience, 2018):
Values belong to the compound of their own block, whether it stands above or below them.

Key:
[1] = molecular target: Myosin light chain kinase 2, skeletal/cardiac muscle (Homo sapiens) (UniProt Q9H1R3); experiment: Inhibition of human recombinant skMLCK at 500 nM in presence of ATP by radiometric assay relative to control
[2] = molecular target: Interferon-induced, double-stranded RNA-activated protein kinase (Homo sapiens) (UniProt P19525); experiment: Inhibition of human recombinant PKR at 500 nM related to control ULK1
[3] = molecular target: Interferon-induced, double-stranded RNA-activated protein kinase (Homo sapiens) (UniProt P19525); experiment: Inhibition of human recombinant PKR at 500 nM in presence of ATP by radiometric assay relative to control
[4] = molecular target: Calcium/calmodulin-dependent protein kinase type 1 (Homo sapiens) (UniProt Q14012); experiment: Inhibition of human recombinant CaMK1a at 500 nM related to control ULK1
[5] = molecular target: NT-3 growth factor receptor (Homo sapiens) (UniProt Q16288); experiment: Inhibition of human recombinant TRKC at 500 nM related to control ULK1
[6] = molecular target: Leukocyte tyrosine kinase receptor (Homo sapiens) (UniProt P29376); experiment: Inhibition of human recombinant LTK at 500 nM in presence of ATP by radiometric assay relative to control
[7] = molecular target: Serine/threonine-protein kinase Nek7 (Homo sapiens) (UniProt Q8TDX7); experiment: Inhibition of human recombinant NEK7 at 500 nM related to control ULK1
[8] = molecular target: Dual specificity mitogen-activated protein kinase kinase 1 (Homo sapiens) (UniProt Q02750); experiment: Inhibition of human recombinant MAP2K1 at 15 nM related to control ULK1
[9] = molecular target: Fibroblast growth factor receptor 4 (Homo sapiens) (UniProt P22455); experiment: Inhibition of human recombinant FGFR4 at 15 nM related to control ULK1
[10] = molecular target: Leukocyte tyrosine kinase receptor (Homo sapiens) (UniProt P29376); experiment: Inhibition of human recombinant LTK at 15 nM related to control ULK1
[11] = molecular target: ALK tyrosine kinase receptor (Homo sapiens) (UniProt Q9UM73); experiment: Inhibition of human recombinant ALK at 15 nM in presence of ATP by radiometric assay relative to control
Procedure, shortened: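 Panel of 327 recombinant human kinases in radiometric activity assays, each screened in duplicate at a single inhibitor concentration; percent activity remaining relative to vehicle control, percent inhibition taken as 100 minus activity remaining.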

[12] = molecular target: Myosin light chain kinase, smooth muscle (Homo sapiens) (UniProt Q15746); experiment: Inhibition of human recombinant smMLCK at 40 nM related to control ULK1
[13] = molecular target: T1, Ephrin type-A receptor 1 (Homo sapiens) (UniProt P21709); experiment: Inhibition of human recombinant EphA1 at 40 nM in presence of ATP by radiometric assay relative to control
T1 sequence (whole entry): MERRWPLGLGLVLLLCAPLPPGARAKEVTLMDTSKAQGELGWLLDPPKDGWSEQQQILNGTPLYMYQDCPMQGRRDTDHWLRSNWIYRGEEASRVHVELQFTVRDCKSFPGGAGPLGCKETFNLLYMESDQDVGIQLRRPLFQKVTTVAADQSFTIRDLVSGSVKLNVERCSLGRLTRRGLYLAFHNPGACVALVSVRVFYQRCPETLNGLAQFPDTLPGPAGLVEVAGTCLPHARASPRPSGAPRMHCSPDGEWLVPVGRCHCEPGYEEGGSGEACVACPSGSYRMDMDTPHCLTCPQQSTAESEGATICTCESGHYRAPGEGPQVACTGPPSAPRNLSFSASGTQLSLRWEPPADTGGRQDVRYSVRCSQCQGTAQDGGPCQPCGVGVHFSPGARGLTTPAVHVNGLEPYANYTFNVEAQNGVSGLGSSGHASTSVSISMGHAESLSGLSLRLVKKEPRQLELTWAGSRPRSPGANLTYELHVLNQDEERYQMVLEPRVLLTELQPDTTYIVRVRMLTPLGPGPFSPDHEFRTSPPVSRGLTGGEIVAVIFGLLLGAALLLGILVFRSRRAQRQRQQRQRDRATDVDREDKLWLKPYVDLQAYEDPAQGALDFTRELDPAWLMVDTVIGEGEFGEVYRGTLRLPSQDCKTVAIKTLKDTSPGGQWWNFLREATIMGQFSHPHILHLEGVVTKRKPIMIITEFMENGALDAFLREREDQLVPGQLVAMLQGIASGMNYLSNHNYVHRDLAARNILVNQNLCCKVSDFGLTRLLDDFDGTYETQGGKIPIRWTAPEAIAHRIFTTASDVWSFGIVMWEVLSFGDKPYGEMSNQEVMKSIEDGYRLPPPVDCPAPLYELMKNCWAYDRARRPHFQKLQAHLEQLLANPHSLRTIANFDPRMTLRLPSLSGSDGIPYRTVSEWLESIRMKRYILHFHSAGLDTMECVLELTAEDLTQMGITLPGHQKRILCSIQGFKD

[14] = molecular target: STE20-like serine/threonine-protein kinase (Homo sapiens) (UniProt Q9H2G2); experiment: Inhibition of human recombinant SLK at 40 nM related to control ULK1
[15] = molecular target: Serine/threonine-protein kinase pim-2 (Homo sapiens) (UniProt Q9P1W9); experiment: Inhibition of human recombinant PIM2 at 40 nM related to control ULK1
[16] = molecular target: T2, Aurora kinase C (Homo sapiens) (UniProt Q9UQB9); experiment: Inhibition of human recombinant AurC at 40 nM related to control ULK1
T2 sequence (whole entry): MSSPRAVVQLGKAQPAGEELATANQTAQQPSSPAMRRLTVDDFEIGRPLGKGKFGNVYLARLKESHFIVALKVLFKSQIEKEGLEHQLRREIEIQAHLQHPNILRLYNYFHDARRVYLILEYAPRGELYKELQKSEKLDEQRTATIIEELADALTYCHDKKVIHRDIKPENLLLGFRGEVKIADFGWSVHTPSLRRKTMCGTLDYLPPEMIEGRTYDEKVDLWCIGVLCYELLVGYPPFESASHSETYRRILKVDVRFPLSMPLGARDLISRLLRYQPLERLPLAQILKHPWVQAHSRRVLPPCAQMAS
Procedure, shortened: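 Radiometric activity assays in a panel of 327 human recombinant kinases, each run in duplicate at one inhibitor concentration. Activity remaining is expressed as percent of vehicle control, and percent inhibition is calculated as 100% minus percent activity remaining.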

Homo sapiens = organism: Homo sapiens; experiment: Inhibition of human recombinant p70S6K at 40 nM in presence of ATP by radiometric assay relative to control

Chain of Interferon-induced, double-stranded RNA-activated protein kinase (Homo sapiens) (P19525 whole entry): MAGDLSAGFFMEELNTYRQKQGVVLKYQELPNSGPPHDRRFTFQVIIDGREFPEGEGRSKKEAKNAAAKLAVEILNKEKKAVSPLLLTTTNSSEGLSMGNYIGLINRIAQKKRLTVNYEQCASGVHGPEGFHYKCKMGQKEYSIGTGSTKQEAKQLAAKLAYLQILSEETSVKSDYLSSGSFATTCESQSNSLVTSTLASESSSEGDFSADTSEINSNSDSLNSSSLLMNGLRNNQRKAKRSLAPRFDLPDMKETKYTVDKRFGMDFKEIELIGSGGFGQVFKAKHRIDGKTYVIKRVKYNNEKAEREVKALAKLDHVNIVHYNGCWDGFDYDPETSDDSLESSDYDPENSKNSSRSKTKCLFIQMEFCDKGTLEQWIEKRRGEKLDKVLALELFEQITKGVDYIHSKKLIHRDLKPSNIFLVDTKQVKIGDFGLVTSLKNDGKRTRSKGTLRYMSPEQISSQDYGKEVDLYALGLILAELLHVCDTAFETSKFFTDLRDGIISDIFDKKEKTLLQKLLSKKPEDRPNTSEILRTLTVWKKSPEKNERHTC
Chain of Leukocyte tyrosine kinase receptor (Homo sapiens) (P29376 whole entry): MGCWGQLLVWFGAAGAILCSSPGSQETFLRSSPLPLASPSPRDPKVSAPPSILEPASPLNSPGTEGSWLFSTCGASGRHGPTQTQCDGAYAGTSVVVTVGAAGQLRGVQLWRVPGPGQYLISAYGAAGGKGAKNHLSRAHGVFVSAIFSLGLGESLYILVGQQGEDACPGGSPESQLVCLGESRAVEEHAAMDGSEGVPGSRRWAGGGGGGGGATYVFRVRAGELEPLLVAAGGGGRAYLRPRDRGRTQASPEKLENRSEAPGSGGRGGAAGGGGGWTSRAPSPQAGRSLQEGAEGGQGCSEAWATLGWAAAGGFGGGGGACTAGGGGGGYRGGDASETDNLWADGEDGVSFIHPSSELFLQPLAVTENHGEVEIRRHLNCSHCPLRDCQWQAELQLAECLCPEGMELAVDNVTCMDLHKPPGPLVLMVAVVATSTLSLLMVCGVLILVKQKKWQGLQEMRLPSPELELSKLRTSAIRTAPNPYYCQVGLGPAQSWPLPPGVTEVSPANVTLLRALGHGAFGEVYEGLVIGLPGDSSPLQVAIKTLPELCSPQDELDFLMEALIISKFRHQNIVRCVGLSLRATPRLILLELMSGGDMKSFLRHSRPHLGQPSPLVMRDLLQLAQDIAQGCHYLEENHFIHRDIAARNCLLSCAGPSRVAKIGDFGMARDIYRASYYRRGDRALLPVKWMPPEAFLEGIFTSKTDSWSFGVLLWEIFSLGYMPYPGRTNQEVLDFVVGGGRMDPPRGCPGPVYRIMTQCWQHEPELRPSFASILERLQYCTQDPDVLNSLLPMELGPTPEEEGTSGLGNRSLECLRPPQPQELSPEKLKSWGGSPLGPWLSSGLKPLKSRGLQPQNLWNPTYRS
Chain of Fibroblast growth factor receptor 4 (Homo sapiens) (P22455 22-802 limits assumed): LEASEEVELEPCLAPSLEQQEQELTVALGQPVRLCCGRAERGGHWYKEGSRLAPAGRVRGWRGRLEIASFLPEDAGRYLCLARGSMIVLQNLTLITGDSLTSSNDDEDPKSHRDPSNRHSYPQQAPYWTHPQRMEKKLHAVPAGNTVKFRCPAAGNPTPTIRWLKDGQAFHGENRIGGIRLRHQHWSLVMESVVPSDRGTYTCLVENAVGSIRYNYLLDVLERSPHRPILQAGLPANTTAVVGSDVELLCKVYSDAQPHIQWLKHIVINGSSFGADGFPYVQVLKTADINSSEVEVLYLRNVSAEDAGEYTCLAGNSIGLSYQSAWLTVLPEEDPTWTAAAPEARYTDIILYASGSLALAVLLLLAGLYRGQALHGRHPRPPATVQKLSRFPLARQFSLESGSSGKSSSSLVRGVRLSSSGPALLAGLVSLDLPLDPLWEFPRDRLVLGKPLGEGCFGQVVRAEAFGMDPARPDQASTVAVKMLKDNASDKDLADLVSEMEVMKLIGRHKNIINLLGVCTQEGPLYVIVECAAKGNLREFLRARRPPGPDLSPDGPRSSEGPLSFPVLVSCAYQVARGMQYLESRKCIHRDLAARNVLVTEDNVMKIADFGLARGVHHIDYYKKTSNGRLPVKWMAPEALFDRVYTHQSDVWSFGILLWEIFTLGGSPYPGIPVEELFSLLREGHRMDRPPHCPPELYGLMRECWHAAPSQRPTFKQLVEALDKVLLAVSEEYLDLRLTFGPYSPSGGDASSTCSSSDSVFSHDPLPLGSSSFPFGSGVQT
Chain of Myosin light chain kinase 2, skeletal/cardiac muscle (Homo sapiens) (Q9H1R3 whole entry): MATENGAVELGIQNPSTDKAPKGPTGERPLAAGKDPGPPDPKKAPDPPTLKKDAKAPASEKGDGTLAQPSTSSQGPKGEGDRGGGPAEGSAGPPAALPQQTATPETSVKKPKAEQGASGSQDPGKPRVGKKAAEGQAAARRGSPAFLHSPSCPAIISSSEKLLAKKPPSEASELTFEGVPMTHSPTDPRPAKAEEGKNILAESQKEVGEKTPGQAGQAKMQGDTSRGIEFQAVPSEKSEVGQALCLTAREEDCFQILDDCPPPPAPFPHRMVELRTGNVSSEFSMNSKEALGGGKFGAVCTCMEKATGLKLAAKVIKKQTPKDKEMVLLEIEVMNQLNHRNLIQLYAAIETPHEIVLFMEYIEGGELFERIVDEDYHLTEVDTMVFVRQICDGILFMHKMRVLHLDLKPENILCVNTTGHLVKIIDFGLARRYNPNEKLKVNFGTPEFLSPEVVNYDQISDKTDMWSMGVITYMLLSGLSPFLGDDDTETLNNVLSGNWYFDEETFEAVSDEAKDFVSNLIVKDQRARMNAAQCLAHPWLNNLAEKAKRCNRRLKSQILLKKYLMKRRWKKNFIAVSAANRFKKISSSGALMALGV
Chain of ALK tyrosine kinase receptor (Homo sapiens) (Q9UM73 19-1620 limits assumed): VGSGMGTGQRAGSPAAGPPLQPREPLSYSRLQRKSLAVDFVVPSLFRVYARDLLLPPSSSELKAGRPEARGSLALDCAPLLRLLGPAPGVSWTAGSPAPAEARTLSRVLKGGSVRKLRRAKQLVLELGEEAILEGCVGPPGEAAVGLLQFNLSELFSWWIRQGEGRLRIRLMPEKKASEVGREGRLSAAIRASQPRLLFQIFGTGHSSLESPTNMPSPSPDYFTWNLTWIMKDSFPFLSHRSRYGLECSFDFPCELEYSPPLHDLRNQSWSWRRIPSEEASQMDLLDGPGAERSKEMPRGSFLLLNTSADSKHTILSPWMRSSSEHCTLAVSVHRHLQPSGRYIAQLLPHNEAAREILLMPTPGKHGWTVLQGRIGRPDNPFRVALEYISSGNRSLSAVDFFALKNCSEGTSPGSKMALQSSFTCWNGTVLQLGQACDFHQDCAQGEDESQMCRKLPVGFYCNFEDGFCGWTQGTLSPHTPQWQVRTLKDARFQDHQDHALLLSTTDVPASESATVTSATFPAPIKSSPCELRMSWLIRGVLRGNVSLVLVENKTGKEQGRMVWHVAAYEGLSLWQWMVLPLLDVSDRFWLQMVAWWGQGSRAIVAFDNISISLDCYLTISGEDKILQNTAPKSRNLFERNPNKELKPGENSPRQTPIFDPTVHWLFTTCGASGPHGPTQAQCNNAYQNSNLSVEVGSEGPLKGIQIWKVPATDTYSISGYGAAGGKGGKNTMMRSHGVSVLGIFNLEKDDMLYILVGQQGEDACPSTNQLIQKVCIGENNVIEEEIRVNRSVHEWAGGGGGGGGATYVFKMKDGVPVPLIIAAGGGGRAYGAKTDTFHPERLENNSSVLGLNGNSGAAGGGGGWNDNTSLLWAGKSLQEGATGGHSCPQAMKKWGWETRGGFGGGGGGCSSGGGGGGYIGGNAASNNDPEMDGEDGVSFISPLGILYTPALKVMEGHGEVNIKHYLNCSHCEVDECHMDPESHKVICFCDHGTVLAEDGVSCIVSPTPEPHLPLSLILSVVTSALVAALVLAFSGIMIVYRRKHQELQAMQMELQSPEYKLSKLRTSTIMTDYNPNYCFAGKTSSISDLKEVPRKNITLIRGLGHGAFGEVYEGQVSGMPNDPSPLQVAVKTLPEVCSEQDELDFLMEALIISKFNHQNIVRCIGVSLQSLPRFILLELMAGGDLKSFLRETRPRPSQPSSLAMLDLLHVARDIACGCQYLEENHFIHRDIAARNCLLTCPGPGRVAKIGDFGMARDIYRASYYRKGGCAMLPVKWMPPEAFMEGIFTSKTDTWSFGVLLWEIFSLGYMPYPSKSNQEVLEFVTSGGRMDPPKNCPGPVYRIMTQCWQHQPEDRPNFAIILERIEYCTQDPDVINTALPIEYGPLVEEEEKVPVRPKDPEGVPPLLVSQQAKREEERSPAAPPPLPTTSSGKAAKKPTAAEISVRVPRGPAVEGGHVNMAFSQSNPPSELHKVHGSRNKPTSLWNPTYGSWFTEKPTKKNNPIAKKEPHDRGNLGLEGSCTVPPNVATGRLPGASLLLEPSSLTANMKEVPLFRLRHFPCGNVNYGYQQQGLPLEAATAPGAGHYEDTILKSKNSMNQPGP
Chain of Dual specificity mitogen-activated protein kinase kinase 1 (Homo sapiens) (Q02750 whole entry): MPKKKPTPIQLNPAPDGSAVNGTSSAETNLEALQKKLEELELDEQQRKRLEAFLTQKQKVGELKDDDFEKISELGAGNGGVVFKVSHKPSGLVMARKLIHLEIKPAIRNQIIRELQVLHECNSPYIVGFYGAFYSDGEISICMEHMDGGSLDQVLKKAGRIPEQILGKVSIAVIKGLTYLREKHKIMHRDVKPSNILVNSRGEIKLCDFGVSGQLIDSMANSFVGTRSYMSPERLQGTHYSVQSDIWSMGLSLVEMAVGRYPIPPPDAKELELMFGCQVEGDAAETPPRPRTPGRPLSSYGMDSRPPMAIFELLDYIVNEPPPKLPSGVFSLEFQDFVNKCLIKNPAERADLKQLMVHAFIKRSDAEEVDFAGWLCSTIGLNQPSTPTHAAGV

inhibition [1]: 0%
fold change (FC) [2]: 0.05
inhibition [3]: 4%
fold change (FC) [4]: 0
fold change (FC) [5]: 0
inhibition [6]: 3%
fold change (FC) [7]: 0
SMILES: CNC(=O)c1ccccc1Oc1nc(Nc2cc(OC)c(OC)c(OC)c2)ncc1Br

fold change (FC) [8]: 0.08
fold change (FC) [9]: 0
fold change (FC) [10]: 0
inhibition [11]: 0%
SMILES: CC(C)[C@H](NC(=O)c1cc(-c2cnn3cc(-c4ccc(OCCN5CCCCC5)cc4)cnc23)cs1)C(F)(F)F

fold change (FC) [12]: 0.07
inhibition [13]: 0%
fold change (FC) [14]: 0
fold change (FC) [15]: 0.04
fold change (FC) [16]: 0
inhibition (Homo sapiens): 2%
SMILES: O=C(N[C@@H](C1CC1)C(F)(F)F)c1cc(-c2cnn3cc(-c4ccc(F)cc4)cnc23)cs1
